Experiments:
[1] = molecular target: T1, Beta-3 adrenergic receptor (Homo sapiens, UniProt P13945); experiment: Agonist activity at human beta3 adrenergic receptor
Summary of the method: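 Human β3 receptor agonist EC50 given as the mean of at least two experiments.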
Target sequence in this assay (P13945 whole entry): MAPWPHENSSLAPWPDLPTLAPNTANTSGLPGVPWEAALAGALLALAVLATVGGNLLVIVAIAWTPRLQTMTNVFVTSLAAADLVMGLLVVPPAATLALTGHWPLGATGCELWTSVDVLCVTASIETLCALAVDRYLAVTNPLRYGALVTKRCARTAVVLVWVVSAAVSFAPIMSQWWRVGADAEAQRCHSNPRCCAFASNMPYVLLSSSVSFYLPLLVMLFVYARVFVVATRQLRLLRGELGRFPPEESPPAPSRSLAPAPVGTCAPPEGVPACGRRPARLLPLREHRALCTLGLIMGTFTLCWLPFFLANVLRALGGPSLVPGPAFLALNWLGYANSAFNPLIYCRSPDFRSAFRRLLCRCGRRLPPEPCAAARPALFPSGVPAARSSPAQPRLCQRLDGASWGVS

Rattus norvegicus [2] = experiment: Total dose normalized AUC in rat 2 mg/kg, po; format: ADME, organism-based; conditions: in vivo
[3] = molecular target: Voltage-gated inwardly rectifying potassium channel KCNH2 (Homo sapiens, UniProt Q12809); experiment: Inhibition of human ERG
Chain of Voltage-gated inwardly rectifying potassium channel KCNH2 (Q12809 whole entry): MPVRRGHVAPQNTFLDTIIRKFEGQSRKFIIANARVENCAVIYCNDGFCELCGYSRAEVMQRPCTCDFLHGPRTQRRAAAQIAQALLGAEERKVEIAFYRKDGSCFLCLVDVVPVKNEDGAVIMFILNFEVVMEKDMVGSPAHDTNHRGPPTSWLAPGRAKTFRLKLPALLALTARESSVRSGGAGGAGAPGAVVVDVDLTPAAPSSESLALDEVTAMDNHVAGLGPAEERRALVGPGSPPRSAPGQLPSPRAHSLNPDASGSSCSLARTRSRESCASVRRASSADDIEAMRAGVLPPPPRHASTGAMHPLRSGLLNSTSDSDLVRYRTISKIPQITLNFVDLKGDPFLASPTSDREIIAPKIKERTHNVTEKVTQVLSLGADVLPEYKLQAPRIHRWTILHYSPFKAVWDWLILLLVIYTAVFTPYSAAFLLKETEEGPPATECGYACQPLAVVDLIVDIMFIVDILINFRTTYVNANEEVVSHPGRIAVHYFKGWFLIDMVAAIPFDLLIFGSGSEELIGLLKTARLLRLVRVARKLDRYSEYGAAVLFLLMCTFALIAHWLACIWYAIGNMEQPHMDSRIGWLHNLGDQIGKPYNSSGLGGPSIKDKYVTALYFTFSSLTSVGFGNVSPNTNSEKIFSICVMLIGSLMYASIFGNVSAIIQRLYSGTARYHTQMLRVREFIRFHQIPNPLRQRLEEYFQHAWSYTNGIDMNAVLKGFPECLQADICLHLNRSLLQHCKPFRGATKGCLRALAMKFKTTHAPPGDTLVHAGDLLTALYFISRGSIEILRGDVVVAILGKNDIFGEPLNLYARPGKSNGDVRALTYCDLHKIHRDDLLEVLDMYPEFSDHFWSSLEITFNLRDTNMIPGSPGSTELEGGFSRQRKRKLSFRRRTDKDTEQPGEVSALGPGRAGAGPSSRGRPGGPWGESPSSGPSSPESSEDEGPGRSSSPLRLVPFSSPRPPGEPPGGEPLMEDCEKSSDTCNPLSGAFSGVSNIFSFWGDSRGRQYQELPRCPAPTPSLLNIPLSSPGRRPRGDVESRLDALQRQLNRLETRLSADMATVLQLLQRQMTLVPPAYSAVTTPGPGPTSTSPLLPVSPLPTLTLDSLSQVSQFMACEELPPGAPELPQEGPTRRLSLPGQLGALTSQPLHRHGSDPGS

[4] = molecular target: Beta-1 adrenergic receptor (Homo sapiens, UniProt P08588); experiment: Activity at human beta1 adrenergic receptor
Chain of Beta-1 adrenergic receptor (P08588 whole entry): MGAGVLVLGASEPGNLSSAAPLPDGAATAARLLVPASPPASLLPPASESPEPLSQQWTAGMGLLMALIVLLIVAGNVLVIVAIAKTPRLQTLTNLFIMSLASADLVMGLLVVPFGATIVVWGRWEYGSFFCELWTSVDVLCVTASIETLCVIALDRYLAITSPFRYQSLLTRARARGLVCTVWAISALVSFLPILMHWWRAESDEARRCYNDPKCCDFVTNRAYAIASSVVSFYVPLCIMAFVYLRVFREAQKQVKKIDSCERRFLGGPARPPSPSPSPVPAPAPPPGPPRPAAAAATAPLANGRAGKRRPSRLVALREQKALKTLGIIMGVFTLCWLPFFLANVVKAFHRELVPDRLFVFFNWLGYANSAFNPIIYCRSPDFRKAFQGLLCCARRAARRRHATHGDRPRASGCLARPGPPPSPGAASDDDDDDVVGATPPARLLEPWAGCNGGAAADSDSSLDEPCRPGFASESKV

[5] = molecular target: Sodium-dependent noradrenaline transporter (Homo sapiens, UniProt P23975); experiment: Inhibition of NET (unknown origin) expressed in HEK293 cells assessed as reduction in norepinephrine reuptake; format: cell-based
Chain of Sodium-dependent noradrenaline transporter (P23975 whole entry): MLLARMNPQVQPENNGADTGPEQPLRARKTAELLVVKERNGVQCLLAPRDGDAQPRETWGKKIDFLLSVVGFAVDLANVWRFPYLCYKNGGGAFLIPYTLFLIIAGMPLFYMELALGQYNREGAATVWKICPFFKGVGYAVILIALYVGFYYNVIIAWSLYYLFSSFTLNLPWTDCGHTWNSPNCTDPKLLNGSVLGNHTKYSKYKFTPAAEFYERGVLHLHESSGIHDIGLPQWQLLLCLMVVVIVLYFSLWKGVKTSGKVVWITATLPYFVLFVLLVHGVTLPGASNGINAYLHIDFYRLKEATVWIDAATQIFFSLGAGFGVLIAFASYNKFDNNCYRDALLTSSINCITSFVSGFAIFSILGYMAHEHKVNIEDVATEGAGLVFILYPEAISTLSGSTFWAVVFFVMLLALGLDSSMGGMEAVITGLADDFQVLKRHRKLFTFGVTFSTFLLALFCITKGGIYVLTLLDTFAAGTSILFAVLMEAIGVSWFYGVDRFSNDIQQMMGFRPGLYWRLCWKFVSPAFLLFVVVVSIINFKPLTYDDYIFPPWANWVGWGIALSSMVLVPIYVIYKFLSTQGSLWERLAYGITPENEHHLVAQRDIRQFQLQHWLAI

[6] = molecular target: Beta-2 adrenergic receptor (Homo sapiens, UniProt P07550); experiment: Activity at human beta2 adrenergic receptor
Chain of Beta-2 adrenergic receptor (P07550 whole entry): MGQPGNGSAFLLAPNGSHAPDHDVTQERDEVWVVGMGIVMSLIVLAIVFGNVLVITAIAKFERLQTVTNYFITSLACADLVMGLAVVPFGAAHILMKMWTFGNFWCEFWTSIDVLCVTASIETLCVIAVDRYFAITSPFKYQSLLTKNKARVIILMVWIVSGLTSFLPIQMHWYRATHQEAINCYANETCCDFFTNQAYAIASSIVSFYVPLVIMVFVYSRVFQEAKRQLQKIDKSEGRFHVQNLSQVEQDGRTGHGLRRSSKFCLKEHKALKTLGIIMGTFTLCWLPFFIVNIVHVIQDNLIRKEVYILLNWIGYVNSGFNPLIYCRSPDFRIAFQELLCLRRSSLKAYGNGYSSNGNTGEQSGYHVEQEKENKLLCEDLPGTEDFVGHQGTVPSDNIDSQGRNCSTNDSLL

[7] = Oral bioavailability in rat 2 mg/kg; format: ADME, organism-based; conditions: in vivo
[8] = molecular target: T1, Beta-3 adrenergic receptor; experiment: Agonist activity at human beta3 adrenergic receptor relative to R-(-)-isoproterenol
Target sequence in this assay (P13945 whole entry, looked up): as the sequence (P13945 whole entry) above

[9] = molecular target: Sodium-dependent serotonin transporter (Homo sapiens, UniProt P31645); experiment: Inhibition of SERT (unknown origin)
Chain of Sodium-dependent serotonin transporter (P31645 whole entry): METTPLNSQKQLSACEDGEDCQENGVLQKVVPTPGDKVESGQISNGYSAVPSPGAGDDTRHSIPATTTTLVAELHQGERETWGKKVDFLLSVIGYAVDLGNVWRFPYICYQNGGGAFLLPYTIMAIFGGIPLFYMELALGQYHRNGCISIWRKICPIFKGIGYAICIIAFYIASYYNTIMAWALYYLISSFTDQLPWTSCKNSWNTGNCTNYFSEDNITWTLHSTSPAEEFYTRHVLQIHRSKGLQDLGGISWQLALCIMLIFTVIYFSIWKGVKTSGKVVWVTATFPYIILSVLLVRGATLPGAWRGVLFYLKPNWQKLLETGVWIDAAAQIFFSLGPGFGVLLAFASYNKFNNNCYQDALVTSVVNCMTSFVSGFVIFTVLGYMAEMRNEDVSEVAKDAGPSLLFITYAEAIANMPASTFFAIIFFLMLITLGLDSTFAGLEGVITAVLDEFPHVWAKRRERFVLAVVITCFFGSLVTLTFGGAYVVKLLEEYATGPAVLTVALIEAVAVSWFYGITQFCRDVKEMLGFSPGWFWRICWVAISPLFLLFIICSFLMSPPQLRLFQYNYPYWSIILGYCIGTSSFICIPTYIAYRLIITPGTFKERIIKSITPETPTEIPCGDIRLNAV

[10] = Volume of distribution in rat at 1 mg/kg, iv or 2 mg/kg, po; format: ADME, organism-based; conditions: in vivo
[11] = Half life in rat at 1 mg/kg, iv or 2 mg/kg, po; format: ADME, organism-based; conditions: in vivo
[12] = molecular target: Sodium channel protein type 5 subunit alpha (Homo sapiens, UniProt Q14524); experiment: Inhibition of human Nav1.5 by electrophysiology method
[13] = Plasma clearance in rat at 1 mg/kg, iv or 2 mg/kg, po; format: ADME, organism-based
[14] = Volume of distribution in rhesus monkey at 0.5 mg/kg, iv or 2 mg/kg, po; format: ADME, organism-based, Macaca mulatta; conditions: in vivo
[15] = Plasma clearance in rhesus monkey at 0.5 mg/kg, iv or 2 mg/kg, po; format: ADME, organism-based, Macaca mulatta
Canis familiaris [16] = experiment: Total dose normalized AUC in dog at 2 mg/kg, po; format: ADME, organism-based, Canis lupus familiaris; conditions: in vivo
[17] = Oral bioavailability in rhesus monkey at 2 mg/kg; format: ADME, organism-based, Macaca mulatta; conditions: in vivo
Rhesus monkey [18] = experiment: Total dose normalized AUC in rhesus monkey at 2 mg/kg, po; format: ADME, organism-based, Macaca mulatta; conditions: in vivo
[19] = Induction of phospholipidosis in human HepG2 cells; format: cell-based; conditions: read-out: A50
Rhesus monkey [20] = experiment: Unbound dose normalized AUC in rhesus monkey at 2 mg/kg, po; format: ADME, organism-based, Macaca mulatta; conditions: in vivo
Rattus norvegicus [21] = experiment: Unbound clearance in rat at 1 mg/kg, iv or 2 mg/kg, po; format: ADME, organism-based; conditions: in vivo
[22] = Plasma clearance in dog at 0.5 mg/kg, iv or 2 mg/kg, po; format: ADME, organism-based, Canis lupus familiaris
[23] = Volume of distribution in dog at 0.5 mg/kg, iv or 2 mg/kg, po; format: ADME, organism-based, Canis lupus familiaris; conditions: in vivo
[24] = Unbound fraction in rhesus monkey at 0.5 mg/kg, iv or 2 mg/kg, po; format: ADME, organism-based, Macaca mulatta; conditions: in vivo
[25] = Oral bioavailability in dog at 2 mg/kg; format: ADME, organism-based, Canis lupus familiaris; conditions: in vivo
Rhesus monkey [26] = experiment: Unbound clearance in rhesus monkey at 0.5 mg/kg, iv or 2 mg/kg, po; format: ADME, organism-based, Macaca mulatta; conditions: in vivo
Canis familiaris [27] = experiment: Unbound clearance in dog at 0.5 mg/kg, iv or 2 mg/kg, po; format: ADME, organism-based, Canis lupus familiaris; conditions: in vivo
[28] = Unbound fraction in dog at 0.5 mg/kg, iv or 2 mg/kg, po; format: ADME, organism-based, Canis lupus familiaris; conditions: in vivo
Canis familiaris [29] = experiment: Unbound dose normalized AUC in dog at 2 mg/kg, po; format: ADME, organism-based, Canis lupus familiaris; conditions: in vivo
Rattus norvegicus [30] = experiment: Unbound dose normalized AUC in rat 2 mg/kg, po; format: ADME, organism-based; conditions: in vivo
[31] = Unbound fraction in rat at 1 mg/kg, iv or 2 mg/kg, po; format: ADME, organism-based; conditions: in vivo
[32] = Half life in dog at 0.5 mg/kg, iv or 2 mg/kg, po; format: ADME, organism-based, Canis lupus familiaris; conditions: in vivo
[33] = Half life in rhesus monkey at 0.5 mg/kg, iv or 2 mg/kg, po; format: ADME, organism-based, Macaca mulatta; conditions: in vivo
[34] = Volume of distribution in rat at 0.5 mg/kg, iv administered as cassette dose or 2 mg/kg, po; format: ADME, organism-based; conditions: in vivo
[35] = Half life in rat at 0.5 mg/kg, iv administered as cassette dose or 2 mg/kg, po; format: ADME, organism-based; conditions: in vivo
[36] = Plasma clearance in rat at 0.5 mg/kg, iv administered as cassette dose or 2 mg/kg, po; format: ADME, organism-based

Row | Structure (SMILES) | EC50 [1] [µM] | AUC/dose (Rattus norvegicus [2]) [µM·h/mg/kg] | IC50 [3] [µM] | IC50 [4] [µM] | EC50 [5] [µM] | IC50 [6] [µM] | bioavailability [7] [%] | Emax [8] [%] | IC50 [9] [µM] | Vd [10] [L/kg] | half-life [11] [h] | IC50 [12] [µM] | clearance [13] [mL/min/kg] | AUC/dose (Canis familiaris [16]) [µM·h/mg/kg] | AC50 [19] [µM] | further results
1 | O=C(c1ccc(C[C@@H]2CC[C@H]([C@H](O)c3ccccc3)N2)cc1)N1CCN(Cc2ncn(CC(F)(F)F)n2)CC1 | 0.0016 | 0.3 | > 60 | > 20 | 0.065 | > 20 | < 1 | 113 | > 10 | 38 | 5.4 | > 30 | 105 |  |  | 
2 | CCn1nnc(CN2CCN(C(=O)c3ccc(C[C@@H]4CC[C@H]([C@H](O)c5ccccc5)N4)cc3)CC2)n1 | 0.0051 |  | > 60 | > 20 | 1.52 | > 20 |  | 91 | > 10 |  |  | > 30 |  |  |  | 
3 | CCc1nnc([C@H]2[C@@H]3CN(C(=O)c4ccc(C[C@@H]5CC[C@H]([C@H](O)c6ccccc6)N5)cc4)C[C@@H]32)o1 |  | 0.21 |  |  |  |  |  |  |  |  |  |  |  | 0.46 |  | Vd [14]: 5.2 L/kg; clearance [15]: 30 mL/min/kg; bioavailability [17]: 5%; AUC/dose (Rhesus monkey [18]): 0.06 µM·h/mg/kg
4 | O=C(c1ccc(C[C@@H]2CC[C@H]([C@H](O)c3ccccc3)N2)cc1)N1CCN(Cc2nnn(CC3CC3)n2)CC1 | 0.0052 |  | 39.4 | > 20 | 1.39 | > 20 |  | 99 | > 10 |  |  | > 30 |  |  | 70 | 
5 | O=C(c1ccc(C[C@@H]2CC[C@H]([C@H](O)c3ccccc3)N2)cc1)N1CCN(Cc2ccccn2)CC1 |  | 0.35 |  | > 20 | 0.339 | > 20 | 71 | 87 to 88 | > 10 | 19 | 2.6 | > 30 | 71 | 1.3 | 54 | fAUC/dose (Rhesus monkey [20]): 0.14 µM·h/mg/kg; CL free (Rattus norvegicus [21]): 148 mL/min/kg; clearance [22]: 7.9 mL/min/kg; Vd [23]: 6.4 L/kg; fraction unbound [24]: 0.42; Vd [14]: 11 L/kg; bioavailability [25]: 27%; clearance [15]: 18 mL/min/kg; CL free (Rhesus monkey [26]): 43 mL/min/kg; CL free (Canis familiaris [27]): 17 mL/min/kg; fraction unbound [28]: 0.48; bioavailability [17]: 16%; AUC/dose (Rhesus monkey [18]): 0.34 µM·h/mg/kg; fAUC/dose (Canis familiaris [29]): 0.62 µM·h/mg/kg; fAUC/dose (Rattus norvegicus [30]): 0.17 µM·h/mg/kg; fraction unbound [31]: 0.48; half-life [32]: 12 h; half-life [33]: 5.8 h
6 | Cc1nnc(-c2cccc(CN3CCN(C(=O)c4ccc(C[C@@H]5CC[C@H]([C@H](O)c6ccccc6)N5)cc4)CC3)n2)o1 | 0.0025 |  |  | > 20 | 0.254 | > 20 |  | 109 | > 10 |  |  | > 30 |  |  | 68 | 
7 | O=C(c1ccc(C[C@@H]2CC[C@H]([C@H](O)c3ccccc3)N2)cc1)N1CCN(Cc2nnn(CC(F)F)n2)CC1 | 0.0015 | 0.05 |  | > 20 | 0.827 | > 20 | 16 | 101 | > 10 | 21 | 2.6 | > 30 | 102 | 0.29 | > 100 | CL free (Rattus norvegicus [21]): 182 mL/min/kg; clearance [22]: 22 mL/min/kg; Vd [23]: 13 L/kg; bioavailability [25]: 20%; CL free (Canis familiaris [27]): 34 mL/min/kg; fraction unbound [28]: 0.65; fAUC/dose (Canis familiaris [29]): 0.19 µM·h/mg/kg; fAUC/dose (Rattus norvegicus [30]): 0.03 µM·h/mg/kg; fraction unbound [31]: 0.56; half-life [32]: 8.5 h
8 | O=C(c1ccc(C[C@@H]2CC[C@H]([C@H](O)c3ccccc3)N2)cc1)N1CCN(Cc2ncn(CC(F)F)n2)CC1 | 0.0029 | 0.29 |  | > 20 | 0.026 | > 20 | < 1 | 108 | > 10 | 57 | 7.3 | > 30 | 111 |  |  | 
9 | Cc1noc(-c2cccc(CN3CCN(C(=O)c4ccc(C[C@@H]5CC[C@H]([C@H](O)c6ccccc6)N5)cc4)CC3)n2)n1 | 0.00032 |  | > 60 | > 20 | 0.251 | > 20 |  | 99 | 8.79 |  |  | > 30 |  |  |  | Vd [34]: 19 L/kg; half-life [35]: 1.8 h; clearance [36]: 181 mL/min/kg
